# A selection: hits, their analogues and other compounds. The true share with any hit is near 2.4%.
# Cneo AK release – causes C. neoformans cell lysis. adenylate kinase release luminescence, 4 h; normalised: neutral wells 0, clomiphene wells 100. lysis activity, % at 15 µM. 0.2% of 360,000 active;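 active means mean lysis activity across replicates of at least 80%, whatever share of replicates individually reach that level; inactive means mean lysis activity below 80%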
#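 read-out = cell lysis signal | test system = log-phase Cryptococcus neoformans yeast cells | input = cells at 5 × 10^6 per mL | medium = fresh YPD growth medium | signal = luminescent adenylate kinase detection reagent | timing = 4 h at 37 °C static, read 1 h later | dosing = single dose | controls = Clomiphene as positive lysis control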
# dFosB act – enhances mouse delta FosB homodimer DNA binding; P13346; 0.99% of 340,000 active; purified delta FosB, TAMRA-CDK5 oligo fluorescence polarization; percent of positive-control signal above neutral wells; activation, % at 25 µM;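 active means mean activation above about 17%, with every replicate also reaching it, limit read from the data, passing the limit was not always enough; inconclusive means only one of the two conditions met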
# Target sequence (P13346 whole entry, looked up): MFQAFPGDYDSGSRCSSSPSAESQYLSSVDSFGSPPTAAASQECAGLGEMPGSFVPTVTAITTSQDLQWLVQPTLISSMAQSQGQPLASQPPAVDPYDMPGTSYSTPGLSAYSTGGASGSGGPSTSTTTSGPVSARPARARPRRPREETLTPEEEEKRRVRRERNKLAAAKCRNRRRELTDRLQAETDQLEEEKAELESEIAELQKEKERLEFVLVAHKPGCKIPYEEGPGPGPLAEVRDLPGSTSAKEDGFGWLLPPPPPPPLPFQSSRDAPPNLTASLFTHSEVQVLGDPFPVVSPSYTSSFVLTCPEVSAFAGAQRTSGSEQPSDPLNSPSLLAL
# miR-122 sensor – blocks miR-122 activity in Huh7 sensor cells; AID 602342; 0.3% of 340,000 active; activation (reporter increase), % at 12.5 µM; Huh7 miR-122 Renilla luciferase sensor, 48 h; neutral wells = 0, positive control = 100;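 active means mean replicate activation score at least 90 and every replicate individually at or above 90; inconclusive means only one of the two criteria met; inactive means neither criterion met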;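 further: higher luciferase means less miR-122 activity so hits act as miR-122 inhibitors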
# Rtt109 Vps75 – blocks Candida albicans Rtt109/Vps75 acetyltransferase activity; Q5AAJ8; purified Rtt109/Vps75, ThioGlo CoA-SH fluorescence, 4 h; inhibition, % at 34.9 µM; 0.16% of 330,000 active; AID 540336;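 active means inhibition of at least 50% in every replicate; inconclusive means best replicate reaches 50% inhibition but some replicates fall short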
# HIV Env fusion – HIV envelope-mediated fusion inhibition | HeLa-JRFL Env/CEM21 cell fusion, luciferase | 1.1% of 360,000 active | AID 651610 | inhibition, % at 12.3 µM;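 active means mean replicate inhibition score of at least 50 and every replicate individually at or above 50; inconclusive means only one of the two criteria met; inactive means mean below 50 and not all replicates reaching 50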;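 further: 0% = plate neutral controls and 100% = maraviroc near 300 nM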
# INS-1E GSIS act – GLuc luminescence reporter in INS-1E cells, primary screen for activators of glucose-dependent secretion of insulin; activation, % at 16.6 µM; AID 743287; INS-1E GLuc reporter insulin secretion, 2-3 h; 0.61% of 370,000 active;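 active means lowest replicate activation of at least 40%, so every replicate reaches that level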;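 further: 0% = median of neutral control wells and 100% = median of IBMX positive control wells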
# * = called active by the depositor; ? = inconclusive; · = no result given; [ ] = another dose, or the depositor's remark.
SMILES,Cneo AK release,dFosB act,miR-122 sensor,Rtt109 Vps75,HIV Env fusion,INS-1E GSIS act
O=[N+]([O-])c1ccc(N2CCOCC2)c2cccnc12,-2,-2,·,0,7,75*
CN(C)C(=O)[C@@H]1[C@@H](CO)[C@@H]2Cn3c(cccc3=O)[C@H]1N2CC1CC1,12,·,-1[16.7 µM],·,·,16
Cc1c2ccncc2c(C)c2c1[nH]c1ccccc12,0,55*,-22,10,·,·
Cc1ccc(OC(=O)N(C)C[C@@H]2OCc3ccccc3-c3c(n(C)c4ccccc34)C(=O)N([C@H](C)CO)C[C@@H]2C)cc1,·,·,·,·,·,7
Oc1ccc(/C=N/NP(=S)(c2ccccc2)c2ccccc2)cc1,-1,-4,96*,5,-47,·
CC(C)(C)C(=O)OC[N+](C)(C)CCOC(=O)C(O)(c1ccccc1)C1CCCC1 (stereo unspecified),·,-12,·,-1,3,-3
COC(=O)[C@H]1[C@H](CO)[C@H]2Cn3c(ccc(-c4ccccc4OC)c3=O)[C@@H]1N2Cc1ccccc1,-1,·,·,·,19[16.7 µM],3
CS(=O)(=O)N1CC2NC(C1)C2c1ccc(Br)cc1 (stereo unspecified),·,·,·,·,·,5
CSc1ncc(/C=C2/C(=O)NC(=O)N(c3ccc(Cl)cc3)C2=O)cn1,·,8,-3,64*,21,-5
CC=Cc1ccc2n(c1=O)C[C@@H]1[C@@H](CO)[C@H](C(=O)OC)[C@H]2N1CC1CCCC1 (mixture of isomers),·,·,·,·,·,-7
CC(=O)OC1CC(OC2C(O)CC(OC3C(O)CC(OC4CCC5(C)C(CCC6C5CCC5(C)C(C7=CC(=O)OC7)C(O)CC65O)C4)OC3C)OC2C)OC(C)C1OC1OC(CO)C(O)C(O)C1O (stereo unspecified),·,-21,76,3,85*,-1
O=C(O)[C@@H]1[C@@H](CO)[C@@H]2Cn3c(ccc(-c4ccncc4)c3=O)[C@H]1N2C(=O)C1CCC1,-3,·,1[16.7 µM],·,·,5
O=c1c2ccccc2nc(CN2CCCCCC2)n1-c1ccc(F)cc1,0,-3,1,0,71*,-4
COc1ccc(C(=O)OC2CC[C@@]3(C)C4CCC5[C@]6(O)CC(O)[C@@]7(O)C(CN8CC(C)CCC8[C@@]7(C)O)[C@]6(O)C[C@@]53O[C@]24O)cc1OC (stereo partly specified),0,-5,2,9,2,46*
CC[N+](C)(CC)CCCCOc1ccc2c(c1)C(=O)c1cc(OCCCC[N+](C)(CC)CC)ccc1-2,-3,49*,-4,1,0,12
CC(C)Oc1cccc(NC(=O)c2cccn(Cc3ccc4c(c3)OC(F)(F)O4)c2=O)c1,-3,-21,-6,1,43,·
COc1cc(CNCCc2c[nH]c3ccccc23)cc(OC)c1,3,6,-14,3,61*,-6
CN1CCN(c2ccc(N)cc2)CC1,1,?,-6,8,-35,·
CC=Cc1ccc2n(c1=O)C[C@H]1[C@H](CO)[C@@H](C(=O)N(C)C)[C@@H]2N1C (mixture of isomers),36,·,·,·,·,24
CC1CC(C)CC(C)C(O)C(C#N)=CC=CCC(C2CCCC2C(=O)O)OC(=O)CC(O)C(C)C1 (stereo unspecified),·,-5,-13,1,71*,-27
N=C1c2ccccc2CN1NC(=O)c1ccccc1,·,-2,·,51*,5,-2
CP(=O)(O)CN1CCCCC1,·,-6,·,21,6,-19
c1ccc(CNCCc2c[nH]c3ccccc23)cc1,3,1,1,0,15,5
CN(C)c1ccc(-[n+]2c(-c3ccccc3)cc(-c3ccccc3)cc2-c2ccccc2)cc1,·,-4,-26,?,94*,-36
O=C(Cc1cccnc1)N1CCCCN2[C@H](CO)[C@H](c3ccc(/C=C/c4ccccc4)cc3)[C@@H]2C1,-1,·,-2[16.7 µM],·,·,2
SMILES,Cneo AK release,dFosB act,miR-122 sensor,Rtt109 Vps75,HIV Env fusion,INS-1E GSIS act
CCCN1[C@@H]2Cn3c(ccc(-c4ccc(F)cc4)c3=O)[C@H]1[C@@H](C(=O)OC)[C@@H]2CO,0,·,5[16.7 µM],·,·,16
CCC(C)OC(=O)c1c(N)n(Cc2cccs2)c2nc3ccccc3nc12 (stereo unspecified),-2,4,4,-102,61*,·
O=C(CSC1c2ccccc2-c2ccccc21)N/N=C/c1ccccc1O,-1,-4,·,14,61*,·
Fc1ccc(C(OCCN2CCN(CCCc3ccccc3)CC2)c2ccc(F)cc2)cc1,-2,6,8,5,71*,·
O=c1c(C=NCc2cccs2)c(O)n(C2CCCCC2)c(=O)n1C1CCCCC1,1,-8,-6,-5,·,·
O=C(O)[C@H]1[C@H](CO)[C@H]2Cn3c(ccc(-c4cccnc4)c3=O)[C@@H]1N2S(=O)(=O)c1ccccc1F,-3,·,3[16.7 µM],·,·,11
Cn1nc(-c2ccc(OCC(=O)N3CCN(Cc4ccccc4)CC3)cc2)c2ccccc2c1=O,4,-13,-1,20,71*,·
CC12CCC3C(CCC4(O)CC(O)CCC34C=NO)C1(O)CCC2C1=COC(=O)C1 (stereo unspecified),·,-2,-4,-5,105*,·
COC(=O)[C@H]1[C@H](CO)[C@H]2Cn3c(ccc(C4=CCCCC4)c3=O)[C@@H]1N2CCc1ccccc1,2,·,4[16.7 µM],·,·,-8
CC1OC(OC2C(O)CC(OC3C(O)CC(OC4CCC5(C)C(CCC6C5CCC5(C)C(C7=CC(=O)OC7)C(O)CC65O)C4)OC3C)OC2C)CC(O)C1O (stereo unspecified),·,-22,31,2,63*,4
COC(=O)[C@H]1[C@H](CO)[C@H]2Cn3c(ccc(C4=CCCCC4)c3=O)[C@@H]1N2Cc1ccccn1,5,·,0[16.7 µM],·,·,4
Cc1cccc(C)c1NC(=O)c1cccn(Cc2ccc3c(c2)OC(F)(F)O3)c1=O,0,-5,-3,9,67*,·
O=c1[nH]c(CN2CC=C(c3ccccc3)CC2)nc2cc(C(F)(F)F)ccc12,88*,-8,2,3,·,·
C[C@@H]1O[C@@H](O[C@H]2C[C@@H](O)[C@]3(CO)[C@H]4[C@H](O)C[C@]5(C)[C@@H](C6=CC(=O)OC6)CC[C@]5(O)[C@@H]4CC[C@]3(O)C2)[C@H](O)[C@H](O)[C@H]1O,-2,6,-18,-2,·,·
Nc1ccc2ccc3cccc[n+]3c2c1,3,32*,·,0,18,-1
CC(=O)N1C[C@@H]2C(c3ccccc3)[C@H](C1)N2CC1CC1 (stereo partly specified),·,·,·,·,·,14
CCc1ccc(CNCCc2c[nH]c3ccccc23)cc1,3,1,-3,-1,78*,-15
Cc1ccc(-c2cc(-c3ccccc3)cc(-c3ccccc3)[n+]2-c2ccccc2)cc1,-19,2,-23,9,23,4
